# ChEMBL document CHEMBL4325889, “Natural products hybrids: 3,5,4'-Trimethoxystilbene-5,6,7-trimethoxyflavone chimeric analogs as potential cytotoxic agents against diverse human cancer cells” (Eur J Med Chem, 2019)
# Activity calls are given as the source filed them. The calls are words filed in the database; no cut-off is given here.
# Experiments:
# CCRF-CEM = assay: Growth inhibition of human CCRF-CEM cells at 10 uM after 48 hrs by SRB assay relative to control; format: functional; settings: read-out: GI
# In short: (§1)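 Screened at the National Cancer Institute by the standard NCI protocol using the sulforhodamine B assay, which measures cellular protein. Single dose of 10 µM. Result is percent growth inhibition; values above 100% mean cell number fell below the initial population. Values are the average of duplicates.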
# SR = assay: Growth inhibition of human SR cells at 10 uM after 48 hrs by SRB assay relative to control; format: functional; settings: read-out: GI
# In short: (§2)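 NCI screen against its human cancer cell line panel by the standard NCI protocol, SRB protein stain. Single dose of 10 μM. Percent growth inhibition versus control; values above 100% mean the cell population fell below the starting number. Each value is the mean of duplicates.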
# A549 = assay: Growth inhibition of human A549 cells at 10 uM after 48 hrs by SRB assay relative to control; format: functional; settings: A549, 48 h, read-out: GI; in short: as §1
# NCI-H226 = assay: Growth inhibition of human NCI-H226 cells at 10 uM after 48 hrs by SRB assay relative to control; format: functional; settings: NCI-H226, 48 h, read-out: GI; in short: as §1
# NCI-H23 = assay: Growth inhibition of human NCI-H23 cells at 10 uM after 48 hrs by SRB assay relative to control; format: functional; settings: NCI-H23, 48 h, read-out: GI; in short: as §1
# NCI-H322M = assay: Growth inhibition of human NCI-H322M cells at 10 uM after 48 hrs by SRB assay relative to control; format: functional; settings: read-out: GI; in short: as §1
# NCI-H460 = assay: Growth inhibition of human NCI-H460 cells at 10 uM after 48 hrs by SRB assay relative to control; format: functional; settings: NCI-H460, 48 h, read-out: GI; in short: as §1
# NCI-H522 = assay: Growth inhibition of human NCI-H522 cells at 10 uM after 48 hrs by SRB assay relative to control; format: functional; settings: NCI-H522, 48 h, read-out: GI; in short: as §1
# COLO 205 = assay: Growth inhibition of human COLO205 cells at 10 uM after 48 hrs by SRB assay relative to control; format: functional; settings: COLO 205, 48 h, read-out: GI; in short: as §1
# HCC 2998 = assay: Growth inhibition of human HCC2998 cells at 10 uM after 48 hrs by SRB assay relative to control; format: functional; settings: HCC 2998, 48 h, read-out: GI; in short: as §1
# HT-29 = assay: Growth inhibition of human HT-29 cells at 10 uM after 48 hrs by SRB assay relative to control; format: functional; settings: HT-29, 48 h, read-out: GI; in short: as §1
# SF-295 = assay: Growth inhibition of human SF295 cells at 10 uM after 48 hrs by SRB assay relative to control; format: functional; settings: SF-295, 48 h, read-out: GI; in short: as §1
# U-251 = assay: Growth inhibition of human U251 cells at 10 uM after 48 hrs by SRB assay relative to control; format: functional; settings: U-251, 48 h, read-out: GI; in short: as §2
# MDA-MB-435 = assay: Growth inhibition of human MDA-MB-435 cells at 10 uM after 48 hrs by SRB assay relative to control; format: functional; settings: MDA-MB-435, 48 h, read-out: GI; in short: as §1
# SK-MEL-5 = assay: Growth inhibition of human SK-MEL-5 cells at 10 uM after 48 hrs by SRB assay relative to control; format: functional; settings: SK-MEL-5, 48 h, read-out: GI; in short: as §1
# UACC-62 = assay: Growth inhibition of human UACC62 cells at 10 uM after 48 hrs by SRB assay relative to control; format: functional; settings: UACC-62, 48 h, read-out: GI; in short: as §2
# OVCAR-3 = assay: Growth inhibition of human OVCAR3 cells at 10 uM after 48 hrs by SRB assay relative to control; format: functional; settings: OVCAR-3, 48 h, read-out: GI; in short: as §1
# OVCAR-4 = assay: Growth inhibition of human OVCAR4 cells at 10 uM after 48 hrs by SRB assay relative to control; format: functional; settings: OVCAR-4, 48 h, read-out: GI; in short: as §1
# TK-10 = assay: Growth inhibition of human TK10 cells at 10 uM after 48 hrs by SRB assay relative to control; format: functional; settings: TK-10, 48 h, read-out: GI; in short: as §2
# BT-549 = assay: Growth inhibition of human BT549 cells at 10 uM after 48 hrs by SRB assay relative to control; format: functional; settings: BT-549, 48 h, read-out: GI; in short: as §1
# L132 = assay: Cytotoxicity against human L-132 cells after 48 hrs by MTT assay; format: cell-based; settings: L132, 48 h
# In short: (§3)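 Normal human lung epithelial L132 and ovarian epithelial IOSE-80PC cells were tested by MTT viability assay, and IC50 was determined.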
# [1] = Cytotoxicity against human IOSE-80PC cells after 48 hrs by MTT assay; format: cell-based; in short: as §3
# HeLa [2] = assay: Antiproliferative activity against human HeLa cells after 48 hrs by MTT assay; format: functional, cell-based
# In short: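 HeLa cervical cancer cells, growth inhibition measured by MTT viability assay, and IC50 determined.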
# HeLa [3] = assay: Induction of morphological changes in human HeLa cells assessed as apoptotic body formation at 10 uM after 48 hrs by DAPI staining based fluorescence microscopic method; format: functional, cell-based
# In short: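 HeLa cells exposed to 10 µM for 48 h, then stained with DAPI. Nuclear shape, size and density (bright condensed, fragmented chromatin, apoptotic bodies) examined by fluorescence microscopy under 358 nm excitation, against untreated control cells.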
# HeLa [4] = assay: Induction of apoptosis in human HeLa cells assessed as live cells at 2.5 uM by Annexin V-FITC/propidium iodide staining based flow cytometry (reference value: 85.2%); format: functional
# In short: (§4)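 HeLa human cervical cancer cells treated with increasing concentrations or for increasing incubation times. Cells stained with annexin V-FITC and propidium iodide and analysed by FACS. Gating: early apoptotic = annexin+/PI−, late apoptotic = annexin+/PI+.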
# HeLa [5] = assay: Induction of apoptosis in human HeLa cells assessed as early apoptotic cells at 2.5 uM by Annexin V-FITC/propidium iodide staining based flow cytometry (reference value: 5.7%); format: functional; in short: as §4
# HeLa [6] = assay: Induction of apoptosis in human HeLa cells assessed as late apoptotic cells at 2.5 uM by Annexin V-FITC/propidium iodide staining based flow cytometry (reference value: 6.9%); format: functional; in short: as §4
# HeLa [7] = assay: Induction of apoptosis in human HeLa cells assessed as late apoptotic cells at 5 uM by Annexin V-FITC/propidium iodide staining based flow cytometry (reference value: 6.9%); format: functional; in short: as §4
# HeLa [8] = assay: Induction of apoptosis in human HeLa cells assessed as late apoptotic cells at 10 uM by Annexin V-FITC/propidium iodide staining based flow cytometry (reference value: 6.9%); format: functional; in short: as §4
# HeLa [9] = assay: Induction of apoptosis in human HeLa cells assessed as necrotic cells at 10 uM by Annexin V-FITC/propidium iodide staining based flow cytometry (reference value: 2.2%); format: functional; in short: as §4
# HeLa [10] = assay: Induction of apoptosis in human HeLa cells assessed as early apoptotic cells after 24 hrs by Annexin V-FITC/propidium iodide staining based flow cytometry (reference value: 2.6%); format: functional; in short: as §4
# HeLa [11] = assay: Induction of apoptosis in human HeLa cells assessed as live cells after 48 hrs by Annexin V-FITC/propidium iodide staining based flow cytometry (reference value: 92.9%); format: functional; in short: as §4
# HeLa [12] = assay: Induction of apoptosis in human HeLa cells assessed as late apoptotic cells after 48 hrs by Annexin V-FITC/propidium iodide staining based flow cytometry (reference value: 3.6%); format: functional; in short: as §4
SMILES,inhibition of growth at 10 µM (CCRF-CEM) [%],inhibition of growth at 10 µM (SR) [%],inhibition of growth at 10 µM (A549) [%],inhibition of growth at 10 µM (NCI-H226) [%],inhibition of growth at 10 µM (NCI-H23) [%],inhibition of growth at 10 µM (NCI-H322M) [%],inhibition of growth at 10 µM (NCI-H460) [%],inhibition of growth at 10 µM (NCI-H522) [%],inhibition of growth at 10 µM (COLO 205) [%],inhibition of growth at 10 µM (HCC 2998) [%],inhibition of growth at 10 µM (HT-29) [%],inhibition of growth at 10 µM (SF-295) [%],inhibition of growth at 10 µM (U-251) [%],inhibition of growth at 10 µM (MDA-MB-435) [%],inhibition of growth at 10 µM (SK-MEL-5) [%],inhibition of growth at 10 µM (UACC-62) [%],inhibition of growth at 10 µM (OVCAR-3) [%],inhibition of growth at 10 µM (OVCAR-4) [%],inhibition of growth at 10 µM (TK-10) [%],inhibition of growth at 10 µM (BT-549) [%],other results
COc1cc2oc(-c3cccc(NC(=O)c4ccc5c(c4)OCO5)c3)cc(=O)c2c(OC)c1OC,112,88.5,48.7,34.3,47.1,56.5,72.8,63.3,31.9,46.9,70.6,46.1,67.5,46.7,83.6,50,47,41.9,38.4,58.6,IC50 (L132): 55 µM; IC50 [1]: > 100 µM
COc1cc(NC(=O)c2cccc(-c3cc(=O)c4c(OC)c(OC)c(OC)cc4o3)c2)cc(OC)c1OC,68.7,70.2,56.5,41.5,51.2,30.5,70,65.3,55.7,25.9,69,55,55.1,93.6,91.7,49.5,59.2,25.1,30.6,73,IC50 (L132): > 100 µM; IC50 [1]: 67.6 µM; Activity (HeLa [2]): Active; Activity (HeLa [3]): Active; Activity (HeLa [4]): 79%; Activity (HeLa [5]): 11.8%; Activity (HeLa [6]): 6.8%; Activity (HeLa [7]): 13.8%; Activity (HeLa [8]): 21.2%; Activity (HeLa [9]): 12.6%; Activity (HeLa [10]): 13.4%; Activity (HeLa [11]): 33.2%; Activity (HeLa [12]): 39.1%
COc1cc(NC(=O)c2cccc(-c3cc(=O)c4c(O)c(OC)c(OC)cc4o3)c2)cc(OC)c1OC,41.9,45.6,59.5,92.3,65.1,25.6,46.2,58.8,32.3,34,37.2,38.5,55.2,34.6,60.8,50.6,76.2,41.4,25.2,93,IC50 (L132): > 100 µM; IC50 [1]: > 100 µM
